From ChEMBL document CHEMBL1132185, “3-O-Desacyl monophosphoryl lipid A derivatives: synthesis and immunostimulant activities” (J Med Chem, 1999) come the findings set out here.

The nature of data set [1]: Ability to induce iNOS gene expression assessed in an in vitro system utilizing peritoneal exudate cells(PEC) from Propionibacterium acnes-primed mice. The format is functional. The following applies: Mus musculus; read-out: ED50 (the source's name). In outline: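 ICR mice (female, 4-8 weeks) primed i.p. on day 0 with 1 mg heat-killed P. acnes in 0.2 mL saline; peritoneal exudate cells harvested day 4, adhered at 2 × 10^5 cells/well, nonadherent cells washed off. Test materials at various concentrations, in quadruplicate, in RPMI-1640 with 10% FCS for 24 h at 37 °C. Supernatant nitrite measured by Griess reaction; ED50 from nonlinear curve fit.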

Data set [2] concerns Oryctolagus cuniculus. The data set is described as follows: Total temperature rise in three rabbits at a dose of 10 ug/kg. It counts as functional. An outline of the steps: (§1)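 USP three-rabbit pyrogen test in New Zealand white rabbits (female, 1.5–5.0 kg). Stocks were 100 µg/mL in 10% aq EtOH, diluted in D5W and given into the marginal ear vein at 3 mL/kg. Rectal temperature was taken every 30 min for 3 h and the maximum rise over baseline recorded per rabbit. MPD is the dose giving a three-rabbit total rise ≥1.2 °C.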

The species named for data set [3] is Oryctolagus cuniculus. As to the kind of experiment: Minimum pyrogenic dose(MPD) was determined. It counts as functional. An outline of the steps: as §1
Data set [4] can be described thus: (§2) lethal toxicity produced when compound is administered along with […] (iv). It counts as organism-based. The following applies: in vivo.
A short description of data set [5]: as §2. It counts as organism-based, Homo sapiens. The following applies: mouse, in vivo.
The species entered for another data set is Homo sapiens. The data set is described as follows: Relative ex vivo cytokine induction in human whole blood stimulated with 10 ug/mL (done by ELISA)for Interleukin (IL1-beta). The format is functional. An outline of the steps: (§3)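 Heparinized whole blood from one healthy human volunteer, 0.45 mL, was mixed with 0.05 mL PBS (pH 7.4) containing test compound. It was incubated 4 h at 37 °C with shaking, then diluted with 1.5 mL PBS and centrifuged. Supernatant TNF-α and IL-1β were quantified in duplicate by sandwich ELISA.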

Data set [6] concerns the target Tumor necrosis factor (Homo sapiens) (UniProt P01375). The data set is described as follows: Relative ex vivo cytokine induction in human whole blood stimulated with 10 ug/mL (done by ELISA) for Tumor necrosis factor alpha. The format is functional, tissue-based. In outline: as §3
(In general: In an ELISA, binding on a coated surface is turned into a signal by an enzyme label.)

The species named for data set [7] is Mus musculus. The data set is described as follows: Adjuvant activity was assessed by measuring tetanus toxoid-specific antibody responses in serum of mice immunised. (evaluated as IgG2b). It counts as functional. An outline of the steps:
(§4)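 Mice immunised on day 0 and day 21 with tetanus toxoid (2 μg per 2 mL emulsion) plus test article in 2.5% oil-water emulsion (12% lecithin-squalene oil phase; 0.1% Tween 80-saline aqueous phase). Controls received toxoid in 2.5% oil-water vehicle. Sera were taken from the orbital plexus 14 days after the second injection, diluted 2-fold ×11 from 1:200 and tested individually by toxoid-coated ELISA. Values are test titer/vehicle control titer.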

For data set [8], the species on record is Mus musculus. As to the kind of experiment: Adjuvant activity was assessed by measuring tetanus toxoid-specific antibody responses in serum of mice immunised. (evaluated as IgG2a). The format is functional. In outline:
as §4

Data set [9] is filed under the species Mus musculus. The data set is described as follows: Adjuvant activity was assessed by measuring tetanus toxoid-specific antibody responses in serum of mice immunised. (evaluated as total Ig). It counts as functional. An outline of the steps: as §4
For data set [10], the species on record is Mus musculus. As to the kind of experiment: Adjuvant activity was assessed by measuring tetanus toxoid-specific antibody responses in serum of mice immunised. (evaluated as IgG1). The format is functional. An outline of the steps: as §4

Sequence of Tumor necrosis factor (Homo sapiens) (P01375 whole entry): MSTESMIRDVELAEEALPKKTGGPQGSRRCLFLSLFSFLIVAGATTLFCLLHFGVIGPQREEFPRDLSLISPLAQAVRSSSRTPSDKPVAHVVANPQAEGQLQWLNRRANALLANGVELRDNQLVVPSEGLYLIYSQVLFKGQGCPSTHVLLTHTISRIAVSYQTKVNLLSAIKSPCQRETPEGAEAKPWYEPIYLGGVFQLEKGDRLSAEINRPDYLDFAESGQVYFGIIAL

Consider `CCCCCCCCCCC[C@H](CC(=O)NC1C(O)OC(COC2OC(CO)C(OP(=O)(O)O)C(OC(=O)C[C@@H](CCCCCCCCCCC)OC(=O)CCCCC)C2NC(=O)C[C@@H](CCCCCCCCCCC)OC(=O)CCCCC)C(O)C1O)OC(=O)CCCCC.CCN(CC)CC` (some centres undefined), for which, in data set [1], the EC50 is over 10000 ng/mL. For the same compound, the Fever response in the data set with Oryctolagus cuniculus [2] is 1.7 °C. This compound registered an MPD in the data set filed under Oryctolagus cuniculus [3] of 10 µg/kg. Also, the LD50 in [4] is 4 µg.

Consider `CCCCCCCCCCCC(=O)O[C@H](CCCCCCCCCCC)CC(=O)NC1C(O)OC(COC2OC(CO)C(OP(=O)(O)O)C(OC(=O)C[C@@H](CCCCCCCCCCC)OC(=O)CCCCCCCCCCC)C2NC(=O)C[C@@H](CCCCCCCCCCC)OC(=O)CCCCCCCCCCC)C(O)C1O.CCN(CC)CC` (some centres undefined), for which the EC50 in data set [1] came out at 1 ng/mL. In addition, the Fever response in the data set on Oryctolagus cuniculus [2] was 5.3 °C. This compound also had an LD50 in data set [5] of 0.04 µg. For the same compound, the MPD in the data set filed under Oryctolagus cuniculus [3] is under 2.5 µg/kg. Also, the Induction in the data set filed under Homo sapiens is 2.9; in [6], 4.6.

For `CCCCCCCCCCC[C@H](CC(=O)NC1C(O)OC(COC2OC(CO)C(OP(=O)(O)O)C(OC(=O)C[C@@H](CCCCCCCCCCC)OC(=O)CCCCCCC)C2NC(=O)C[C@@H](CCCCCCCCCCC)OC(=O)CCCCCCC)C(O)C1O)OC(=O)CCCCCCC.CCN(CC)CC` (some centres undefined), the EC50 in data set [1] is 0.3 ng/mL. This compound displayed a Fever response in the data set on Oryctolagus cuniculus [2] of 3.9 °C. In the data set filed under Oryctolagus cuniculus [3], this compound gave an MPD of under 2.5 µg/kg. Besides, the LD50 in data set [4] is 0.2 µg.

For `CCCCCCCCCCCCCC(=O)O[C@H](CCCCCCCCCCC)CC(=O)NC1C(O)OC(COC2OC(CO)C(OP(=O)(O)O)C(OC(=O)C[C@@H](CCCCCCCCCCC)OC(=O)CCCCCCCCCCCCC)C2NC(=O)C[C@@H](CCCCCCCCCCC)OC(=O)CCCCCCCCCCCCC)C(O)C1O.CCN(CC)CC` (some centres undefined), in data set [1], the EC50 was determined as 5 ng/mL. Moreover, the Adjuvant activity in the data set filed under Mus musculus [7] was 4.5; in the data set listed under Mus musculus [8] it was 14.6; in the data set listed under Mus musculus [9], 8.2; in the data set filed under Mus musculus [10], 4.5. In the data set on Oryctolagus cuniculus [2], this compound gave a Fever response of 0.3 °C. The compound further displayed an LD50 in data set [5] of 1 µg. For the same compound, the MPD in the data set filed under Oryctolagus cuniculus [3] was 15 µg/kg. In addition, the results for the Induction (in the data set filed under Homo sapiens; in data set [6]) were 3.4 and 1.7, respectively.

Take `CCCCCCCCCCC[C@H](CC(=O)NC1C(O)OC(COC2OC(CO)C(OP(=O)(O)O)C(OC(=O)C[C@@H](CCCCCCCCCCC)OC(=O)CCCCCCCCC)C2NC(=O)C[C@@H](CCCCCCCCCCC)OC(=O)CCCCCCCCC)C(O)C1O)OC(=O)CCCCCCCCC.CCN(CC)CC` (some centres undefined): the EC50 in data set [1] turned out to be 0.05 ng/mL. Besides, the Adjuvant activity is reported as 4.3 in the data set listed under Mus musculus [7], 6 in the data set filed under Mus musculus [8], 6.2 in the data set filed under Mus musculus [9] and 2.4 in the data set listed under Mus musculus [10]. This compound also registered a Fever response in the data set on Oryctolagus cuniculus [2] of 4.1 °C. Moreover, the LD50 in [5] came to 0.02 µg. In the data set listed under Oryctolagus cuniculus [3], this compound gave an MPD of under 0.06 µg/kg. For the same compound, the Induction in the data set filed under Homo sapiens amounted to 7.3; in data set [6], 3.

For `CCCCCCCCCCCCCCCC(=O)O[C@H](CCCCCCCCCCC)CC(=O)NC1C(O)OC(COC2OC(CO)C(OP(=O)(O)O)C(OC(=O)C[C@@H](CCCCCCCCCCC)OC(=O)CCCCCCCCCCCCC)C2NC(=O)C[C@@H](CCCCCCCCCCC)OC(=O)CCCCCCCCCCC)C(O)C1O.CCN(CC)CC` (some centres undefined), in data set [1], the EC50 came to 10 ng/mL. For the same compound, the Fever response in the data set on Oryctolagus cuniculus [2] is 0.6 °C. Further, the LD50 in data set [5] turned out to be 1 µg. The same compound yielded an MPD in the data set filed under Oryctolagus cuniculus [3] of 15 µg/kg. The Induction worked out at 1.4 in the data set listed under Homo sapiens and 1.6 in [6].

With `CCCCCCCCCCC[C@H](CC(=O)NC1C(O)OC(COC2OC(CO)C(OP(=O)(O)O)C(OC(=O)C[C@@H](CCCCCCCCCCC)OC(=O)CCC)C2NC(=O)C[C@@H](CCCCCCCCCCC)OC(=O)CCC)C(O)C1O)OC(=O)CCC.CCN(CC)CC` (some centres undefined), in data set [1], the EC50 is over 10000 ng/mL. The compound also yielded a Fever response with Oryctolagus cuniculus [2] of 1.5 °C. In addition, the MPD in the data set listed under Oryctolagus cuniculus [3] was 10 µg/kg. For the same compound, the LD50 in [4] stood at 4.5 µg.
